The full list was thinned out, with hits kept by preference.
ALR inh = blocks human ALR sulfhydryl oxidase activity | P55789 | purified ALR, DTT oxidation, H2O2 HRP-luminol luminescence | inhibition, % (test concentration not listed) | 290,000 compounds, 3.8% hits | AID 485317;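 active means mean replicate inhibition above about 79%, with every replicate also reaching it, limit read from the data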
Target sequence (P55789 whole entry, looked up): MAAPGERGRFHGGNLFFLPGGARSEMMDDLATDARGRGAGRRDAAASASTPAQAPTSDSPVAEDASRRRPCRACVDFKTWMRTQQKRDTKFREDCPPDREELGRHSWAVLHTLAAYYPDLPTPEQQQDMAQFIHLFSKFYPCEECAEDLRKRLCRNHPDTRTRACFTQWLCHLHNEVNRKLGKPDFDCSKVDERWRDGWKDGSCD
Glyco luc inh = N-linked glycosylation inhibition. D54 ERlucT glycosylation luciferase reporter, 24 h; percent of 100 nM tunicamycin response. reporter increase, % at 12.5 µM. 360,000 compounds, 0.23% hits. AID 588692;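 active means mean luciferase reporter signal, scaled so untreated is 0 and the glycosylation-blocking control 100, at or above a set limit in every replicate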;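 further: luciferase carries N-glycosylation sites so blocking glycosylation raises the light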
T cell HTS = T cell immune modulators affecting CD8 T cell-vesicle binding; 2C CD8+ T cell-vesicle binding, flow cytometry; hits give low values; response (vesicle binding), % at 7 µM; 330,000 compounds, 0.068% hits;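 active means response, share of CD8 T cells binding vesicles, and their 90th percentile fluorescence all below set limits, cut at about 80% in these data, passing the limit was not always enough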;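 further: values below 100% mean blocked vesicle binding to the CD8+ T cells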
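Material: 2C TCR transgenic mouse naive CD8+ T cells, MACS-purified. Also added: QL9-charged Drosophila Ld/ICAM-1/B7-1 vesicles. Timing: binding 1.5 h at 37 °C. Measured by: high-throughput flow cytometry with anti-B7-1 and anti-CD8 staining. Read-out: percent CD8+ FL2 mean versus row control. Controls: Unloaded micro-vesicles (low), QL9 vesicles with 0.7% DMSO (high).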
Large screens that a line does not name were inactive.

CSCCC1NC(=O)N(CC(=O)N2CCc3ccccc3C2)C1=O (stereo not given)	none (no result: ALR inh)
COc1ccc(-n2nnnc2S(=O)(=O)Cc2ccc(C(=O)O)cc2)cc1	ALR inh 98
COc1ccc(N(C)S(=O)(=O)c2cccc(C(=O)NC3CCC(C)CC3)c2)cc1 (stereo not given)	none
COc1ccc(CC(=O)Nc2ccccc2N2CCCCC2)cc1OC	none
CC1=C(C(=O)N(C)C)CC(CC(=O)NCCN2CCOCC2)C(=O)N1Cc1ccc(C(C)(C)C)cc1 (stereo not given)	none (no result: ALR inh, T cell HTS)
Cc1ccc(-c2nsc(SCC(=O)NCC3CCCO3)n2)cc1 (stereo not given)	none
CCOC(=O)c1sc(NNC(=O)c2ccc(C)cc2)nc1C	none (no result: ALR inh)
CCCC(C(=O)Nc1ccc2c(C)cc(=O)oc2c1)c1ccccc1 (stereo not given)	none
Cn1c(-c2ccccc2)c(/C=N/NC(=O)c2cccnc2)c2ccccc21	Glyco luc inh 47
O=C(CCl)Nc1cn(-c2ccccc2)nc1-c1ccc(F)cc1	Glyco luc inh 52
O=C(NC1CCCCCC1)C1CCCN1S(=O)(=O)c1cccc2cccnc12 (stereo not given)	ALR inh 97
CC(=O)c1ccc(NC(=O)Cc2ccsc2)cc1	none
O=C(NC1CCC(O)CC1)c1ccc(-c2ccc(Cl)cc2)o1 (stereo not given)	none
Cn1c(-c2cccc([N+](=O)[O-])c2)cnc1NCc1ccc(C#N)cc1	ALR inh 98.6
Nn1c(SCC(=O)Nc2ccc(N3CCOCC3)cc2)nnc1-c1ccccc1F	ALR inh 98.5
Cc1ccc(C(O)c2ncc(-c3cccc(F)c3)[nH]2)cc1 (stereo not given)	none (no result: ALR inh, T cell HTS)
O=C(c1ccccc1)c1c[nH]c2ccccc12	none
Cc1cccc(NC(=S)NCc2ccco2)c1C	none
CN1c2ccccc2C(C)(C)C12C=Cc1cc(O)ccc1O2 (stereo not given)	ALR inh 80
Cc1ccc(N2CCN(c3ccc(NC(=O)CCC(=O)O)cc3)CC2)cc1	none
COc1ccc(NC(=O)C#Cc2ccccc2)cc1	none
Cc1nc(NS(=O)(=O)c2ccccc2C)c2c3c(sc2n1)CCC3	ALR inh 97.1 (no result: Glyco luc inh)
O=C(Cc1cccs1)NNC(=S)NC(=O)c1ccc(F)c(F)c1	none
CCc1cccc(NC(=O)Cn2c(=O)n(CCC(=O)NCC3CCCO3)c(=O)c3cc(OC)c(OC)cc32)c1 (stereo not given)	none
O=C(CSc1nc2ncccc2[nH]1)Nc1ccc2c(c1)OCO2	none (no result: ALR inh)
COc1ccc(-c2ccc3c(c2)O[C@@H](CN(C)C(=O)c2ccccc2F)[C@@H](C)CN([C@@H](C)CO)S3(=O)=O)cc1	none (no result: ALR inh, T cell HTS)
O=C(Nc1cccc(-c2cn3ccsc3n2)c1)c1ccccc1	ALR inh 91
COc1cccc(CCNC(=O)c2ccc(C#N)cc2)c1	none
O=C(NCc1ccco1)c1cc2cc(Br)ccc2o1	ALR inh 97.9
C/C(=N\NC(=O)Cc1ccccc1)c1ccc(Br)s1	none
OCC#CCSc1nnc(-c2ccc(Br)cc2)o1	none
CC(C)c1ccc(NC2CCCN(C(=O)C3=NN(C)C(=O)CC3)C2)cc1 (stereo not given)	ALR inh 98
COc1ccc(NC(=O)CCc2nnc3ccc(N4CCC(C)CC4)nn23)cc1	none
COc1cc(C(C)=O)ccc1Oc1cc(NN2CCCCC2)c([N+](=O)[O-])cc1[N+](=O)[O-]	none
Cc1cc(Br)c(NC(=O)CN2C(=O)NC3(CCOc4ccccc43)C2=O)c(Br)c1 (stereo not given)	none (no result: ALR inh, T cell HTS)
O=C(Nc1ccc(N2CCOCC2)cc1)c1cnsn1	none (no result: ALR inh, T cell HTS)
CN(Cc1cccc(Cl)c1Cl)c1ccc(S(=O)(=O)N2CCCCC2)cc1[N+](=O)[O-]	none (no result: ALR inh)
O=S(=O)(c1cccc(-c2cn3cc(Cl)ccc3n2)c1)N1CCOCC1	none
CCOc1ccc(NC(=S)N2CCN(C/C=C/c3ccccc3)CC2)cc1	none
Cc1csc(NC(=O)CSc2sc3c(O)cc(=O)[nH]c3c2C#N)n1	ALR inh 99
CCCc1c(C(=O)N/N=C(/C)c2ccncc2)nnn1-c1nonc1N	none
N#Cc1ccc(C(=O)CSc2n[nH]c(=O)n2Cc2ccco2)cc1	none
N#CCN1C(=O)C(=O)N(Cc2cccc(Cl)c2)C1=O	none
COc1cccc(/C=N/NC(=O)c2cc3c(OC)c(OC)ccc3[nH]2)c1OC	none (no result: ALR inh, T cell HTS)
COc1ccc2[nH]cc(CCNS(=O)(=O)c3ccccc3)c2c1	ALR inh 94.5
N#CN1CCC(NS(=O)(=O)c2ccc(C(F)(F)F)cc2)CC1	none
CC(C)n1c(NCc2cc(Cl)ccc2O)nc2ccccc21	none
O=C(Nc1ccc2c3c(cccc13)CC2)c1ccccc1	none (no result: ALR inh, T cell HTS)
N#CC(C(=O)Nc1ccccc1)=C1Nc2ccccc2N1	ALR inh 86.1
O=C(CC(=O)Nc1cccc(F)c1)Nc1cccc(F)c1	none
O=C(N/N=C/C1CC2CCC1C2)c1c[nH]c2ccccc12 (stereo not given)	none

Source: PubChem BioAssay
